Rows were chosen to be rich in hits. Some 6.8% of all compounds tested hit in one or more screens of this group.
ALR inh – inhibitors of human sulfhydryl oxidase ALR. AID 485317. purified ALR, DTT oxidation, H2O2 HRP-luminol luminescence. 3.8% of 290,000 active. inhibition, % (concentration not given with the values);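 active = mean replicate inhibition above about 79%, with every replicate also reaching it, limit read from the data; inconclusive = only one of the two criteria met; inactive = mean below limit and not every replicate reaching it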
HCV core dimer – blocks dimerization of HCV core protein | TR-FRET GST/Flag-core106 dimerization, 1536-well | inhibition, % at 5 µM | 0.33% of 300,000 active;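 active = inhibition above the mean of all tested compounds plus 3 SD, set per screening campaign, cut at about 45% in these data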
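System: GST/Flag-tagged HCV core106 proteins. Incubation: compound-protein-antibody incubation 4 h at 22.5 °C. Technique: HTRF with 340 nm excitation, 617/671 nm emission. Medium: KF-containing HEPES buffer, pH 7.45, DTT, CHAPS, BSA. Read-out: inhibition (%) from 671 over 617 nm ratio. Also added: Eu(K)-anti-GST 90 ng/mL plus XL665-anti-Flag 1 µg/mL.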
HSF1 inhib – HSF1 inhibition. NIH3T3-HGL HSE-luciferase, MG132-induced, luminescence 8 h; active compounds read low. activity change, negative = inhibition, % at 7.5 µM (by protocol). 0.77% of 300,000 active;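 active = more than half of replicate wells show activity change below -50%, luminescence cut by over half; inconclusive = some wells, but at most half, below -50%; inactive = no replicate well below -50%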;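 note: luciferase reports HSF-1 transcriptional activity via heat shock element; 0% = median of DMSO wells and -100% = zero luminescence signal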
AI-2 QS mod – modulates the Vibrio harveyi AI-2 quorum sensing system | Vibrio harveyi JMH597 AI-2 luminescence/OD600 ratio, 9 h; active compounds read low; strain lacks LuxN and CqsS sensors; 0 = neutral-control median | activity change, % at 7.5 µM | 0.4% of 300,000 active | AID 2094; in the data active = activity change below about -75%, passing the limit was not always enough; inconclusive = no clear call, values can overlap the other calls;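 note: luminescence divided by OD600 gain over 9 h not by final OD600 alone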
PHOSPHO1 block – blocks human PHOSPHO1 phosphatase activity. AID 1565. recombinant PHOSPHO1, absorbance phosphatase assay. 1.1% of 290,000 active. inhibition, % at 13.3 µM; in the data active = inhibition above about 60%
Target sequence (Q8TCT1 whole entry, looked up): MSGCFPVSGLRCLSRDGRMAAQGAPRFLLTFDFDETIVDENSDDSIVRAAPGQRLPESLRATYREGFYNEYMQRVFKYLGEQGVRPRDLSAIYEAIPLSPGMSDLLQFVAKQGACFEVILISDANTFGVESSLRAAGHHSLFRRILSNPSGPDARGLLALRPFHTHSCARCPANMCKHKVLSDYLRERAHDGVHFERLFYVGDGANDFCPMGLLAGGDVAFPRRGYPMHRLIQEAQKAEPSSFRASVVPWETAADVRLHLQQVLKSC
HSF1 activator – increases HSF-1 driven luciferase reporter signal; activation, % at 9 µM; NIH3T3-HGL HSF-1 luciferase reporter, MG132, 8 h; 100% = twice DMSO control signal; 1.7% of 300,000 active;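 active = mean replicate activation of at least 50% with a set share of replicates each reaching 50%; inconclusive = only one of those two conditions met; inactive = mean below 50% and too few replicates reaching it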;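 note: 0% = median of the neutral control wells and 100% = twice that signal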
* hit, by the source's call; ? = inconclusive; · = no result shown.

SMILES	ALR inh	HCV core dimer	HSF1 inhib	AI-2 QS mod	PHOSPHO1 block	HSF1 activator
CCOc1ccc(Nc2nc3ccccc3n2C)cc1	94*	-2	30	-9	·	72*
Cc1ccc(NS(=O)(=O)c2ccc(C3CCCCC3)cc2)cc1	2	3	4	23	6	5
O=C(O)CCCN1C(=O)/C(=C/c2ccc(-c3nc4ccccc4s3)o2)SC1=S	52	25	1	11	69*	13
O=C(O)c1c2c(nc3ccccc13)/C(=C/c1ccc(O)cc1)CCC2	100*	1	-14	23	24	-14
CCN(CC)S(=O)(=O)c1cccc(-c2cn3cccnc3n2)c1	99*	2	-2	36	-76	-10
CCn1c(C)c(/C=N/Nc2nc3ccccc3s2)c2ccccc21	·	-1	14	40	45	53*
O=C(Nc1nnc(-c2ccccc2)o1)c1nc2ccccc2s1	43	13	4	-5	13	2
CCCOP(=O)(OCCC)C1(Nc2ccc(C)cc2)CCCCC1	93*	3	0	-2	6	-2
Cc1cc(-c2ccc(C)c(S(=O)(=O)N3CCN(c4ccccn4)CC3)c2)on1	-3	5	2	6	48	8
O=C(Cn1cnc2scc(-c3ccccc3)c2c1=O)NCc1ccco1	·	56*	-3	22	33	1
O=c1cc(O)n(Cc2ccc(F)cc2)c(=O)[nH]1	5	·	8	21	52	0
COCCn1c(SCC(=O)Nc2ccc3[nH]c(=O)[nH]c3c2)nc2ccccc21	91*	·	·	·	·	·
C/C(N)=C(/C#N)C(=O)CSc1nnc(C)n1-c1ccccc1	-5	-12	-19	12	-12	-6
CC(C)c1ccc(C(=O)NCCCN2CCOCC2)cc1	-5	-7	-5	15	2	11
O=C(c1ccc(F)cc1)c1cc2ccccc2o1	-3	-2	8	-4	-10	12
Cc1cc(C)n2cc(CSc3nc4ccccc4s3)nc2n1	·	1	20	-3	-16	39
COc1ccccc1N(CC(=O)NCCN1CCOCC1)S(=O)(=O)c1ccccc1	-1	-10	-13	24	36	-19
S=c1[nH]nc(Cc2cccc3ccccc23)n1-c1ccccc1	90*	2	-2	12	94*	5
CCOc1cc(/C=N/Nc2nc(-c3cccs3)c(NC(C)=O)s2)ccc1O	95*	5	-13	20	-12	-1
COCc1cc(C)nc2sc(C(=O)Nc3nccs3)c(N)c12	2	-9	0	6	83*	7
COc1ccc(OC(=O)CCCN2C(=O)c3ccccc3C2=O)cc1	-9	-4	-9	25	4	7
CCOC(=O)C1(C)/C(=N/Nc2ccc(Cl)cc2)C(=O)C(=O)N1c1ccccc1 (configuration not stated)	99*	20	2	8	103*	5
O=C(NCCc1ccc(C(F)(F)F)cc1)C1CCC(=O)N(CCCN2CCCC2=O)C1 (configuration not stated)	-4	-1	4	20	44	5
COc1ccc(N2C(=O)NC(NS(=O)(=O)c3ccc(NC(C)=O)cc3)(C(F)(F)F)C2=O)cc1 (configuration not stated)	-1	-9	0	30	6	-2
O=C(Nn1cnc2ccccc2c1=O)c1ccccc1Cl	0	1	5	-4	-9	-11
Cc1nnc(N/N=C/c2ccccc2F)n1N	-23	0	15	20	42	38
Nc1c(C(=O)Nc2ccc(S(=O)(=O)N3CCCC3)cc2)sc2nc3ccc(OC(F)(F)F)cc3cc12	-2	63*	4	19	-24	14
CCn1c(=O)n(CCc2ccccc2)c(=O)c2c3c(sc21)CCCC3	-4	4	-3	18	-4	-9

Screens as filed in PubChem.
